We go through one compound from ChEMBL document CHEMBL1255191, “Design and synthesis of hydroxyethylamine (HEA) BACE-1 inhibitors: structure-activity relationship of the aryl region” (Bioorg Med Chem Lett, 2010).

One series deals with Cathepsin D (Homo sapiens, UniProt P07339). The experiment in a line: Inhibition of cathepsin D. The note with it: read-out: IC50. The gist of the method: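 Cathepsin-D at 0.6 nM final in 100 mM sodium acetate pH 4.5; compounds three-fold serially diluted in DMSO, then diluted 33× in buffer, preincubated with enzyme 30 min. Biotinylated peptide substrate with C-terminal Oregon Green started reaction, 110 min at 37 °C. Quenched with streptavidin in 200 mM sodium phosphate pH 7.5; fluorescence polarization read, cleavage lowering polarization.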
Chain of Cathepsin D (P07339 65-162 limits assumed): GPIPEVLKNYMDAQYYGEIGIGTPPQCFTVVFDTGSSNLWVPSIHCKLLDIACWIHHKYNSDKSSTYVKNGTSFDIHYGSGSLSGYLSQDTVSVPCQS
Chain of Cathepsin D (P07339 169-412 limits assumed): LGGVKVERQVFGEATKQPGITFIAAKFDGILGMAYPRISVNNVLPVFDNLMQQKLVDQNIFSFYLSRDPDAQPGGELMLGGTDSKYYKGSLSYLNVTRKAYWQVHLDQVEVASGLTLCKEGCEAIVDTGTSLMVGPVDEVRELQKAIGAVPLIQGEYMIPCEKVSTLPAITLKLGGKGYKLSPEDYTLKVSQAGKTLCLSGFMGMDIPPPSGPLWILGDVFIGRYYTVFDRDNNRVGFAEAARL

Series [1] in a line: Lipophilicity, log P of the compound. It counts as physicochemical. The note with it: octanol/water.
The nature of series [2]: Apparent permeability across MDCK2 cells. The note with it: dog, MDCK. It counts as ADME, cell-based, Canis lupus familiaris, MDCK-II.
The target in series [3] is T1, Beta-secretase 1 (Homo sapiens, UniProt P56817). The experiment in a line: Inhibition of BACE1. The gist of the method:
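Recombinant BACE from E. coli; compounds serially diluted in DMSO, preincubated with enzyme 20 min at room temperature in 100 mM sodium acetate, 0.001% Tween-20, pH 4.5. Biotinylated Swedish-mutant APP peptide with C-terminal Oregon Green added; 3 h at 37 °C.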

Series [4] deals with T1, Beta-secretase 1. The experiment in a line: Inhibition of BACE1 in HEK293 cells. It counts as cell-based.
Series [5] can be described thus: […] constant pKa of the compound. It counts as physicochemical. The note with it: read-out: pKa. The gist of the method:
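pKa measured by capillary electrophoresis.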

T1 sequence (P56817 whole entry): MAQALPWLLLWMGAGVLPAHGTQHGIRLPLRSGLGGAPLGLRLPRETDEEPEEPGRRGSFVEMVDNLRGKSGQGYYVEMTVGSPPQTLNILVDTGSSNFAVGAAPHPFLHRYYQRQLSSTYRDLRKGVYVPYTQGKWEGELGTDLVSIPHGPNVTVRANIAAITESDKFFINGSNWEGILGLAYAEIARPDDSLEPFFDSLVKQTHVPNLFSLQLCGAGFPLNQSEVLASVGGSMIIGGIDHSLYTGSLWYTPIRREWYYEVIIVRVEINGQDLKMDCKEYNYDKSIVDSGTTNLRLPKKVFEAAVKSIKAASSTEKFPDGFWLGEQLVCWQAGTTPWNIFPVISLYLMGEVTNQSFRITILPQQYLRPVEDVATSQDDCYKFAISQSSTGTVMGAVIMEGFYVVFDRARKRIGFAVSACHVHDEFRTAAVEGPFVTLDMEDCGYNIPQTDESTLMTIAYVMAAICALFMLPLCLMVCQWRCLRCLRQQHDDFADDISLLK

By IC50 is commonly meant the concentration that inhibits the measured activity by half. What is called logP is the decadic logarithm of the partition coefficient of the neutral form, usually between octanol and water. A high value points to a more lipophilic compound. The term Papp denotes a coefficient for how fast a substance crosses the barrier. What is called pKa is the pH at which an ionisable group is half protonated. As for `CC(=O)N[C@@H](Cc1cc(F)cc(F)c1)[C@H](O)CNC1(c2cc(CC(C)(C)C)no2)CCCCC1`, the IC50 on Cathepsin D was determined as 14 nM; at Beta-secretase 1 [3], 139 nM. Also, the logP in series [1] turned out to be 4.2. For the same compound, the Papp in series [2] was found to be 18 ×10⁻⁶ cm/s. Besides, the ED50 at Beta-secretase 1 [4] came to 88 nM. The pKa in series [5] amounted to 6.4.
